ChEMBL document CHEMBL2434875, “Novel nonsecosteroidal VDR agonists with phenyl-pyrrolyl pentane skeleton” (Eur J Med Chem, 2013)
Active and inactive are the calls of the source. The calls are words filed in the database; no cut-off is given here.

Assays:
[1] = biological target: T1, Vitamin D3 receptor (Homo sapiens) (UniProt P11473); test: Agonist activity at VDR in human HL60 cells assessed as induction of cell differentiation at >50 uM after 96 hrs by NBT reduction assay; assay type: cell-based; details: HL-60
T1 sequence (whole entry): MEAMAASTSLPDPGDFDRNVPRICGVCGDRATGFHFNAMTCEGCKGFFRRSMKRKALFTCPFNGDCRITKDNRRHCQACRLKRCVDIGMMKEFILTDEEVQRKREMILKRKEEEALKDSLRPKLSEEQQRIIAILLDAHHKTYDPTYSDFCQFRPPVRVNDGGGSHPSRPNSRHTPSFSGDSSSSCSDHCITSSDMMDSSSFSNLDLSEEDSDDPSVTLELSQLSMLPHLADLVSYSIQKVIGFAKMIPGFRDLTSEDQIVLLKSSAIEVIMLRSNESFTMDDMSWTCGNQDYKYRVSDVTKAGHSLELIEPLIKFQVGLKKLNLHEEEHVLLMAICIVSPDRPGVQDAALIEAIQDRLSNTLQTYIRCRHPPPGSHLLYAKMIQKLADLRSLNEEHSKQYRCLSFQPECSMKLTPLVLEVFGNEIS

[2] = tested on: MCF7; test: Cytotoxicity against human MCF7 cells after 48 hrs by MTT assay; assay type: functional, cell-based; details: MCF7, 48 h
Procedure, shortened: (§1)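 HaCaT or MCF-7 cells grown 48 h at 37 °C, 5% CO₂, no medium change. MTT (5 mg/mL) with DMEM added, 4 h. Medium replaced by DMSO to dissolve formazan, A570 read. IC50 from log-linear dose regression. Compounds above 85% efficacy rescreened for the final IC50. Triplicate experiments.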

[3] = tested on: HaCaT; test: Cytotoxicity against human HaCaT cells at >50 uM after 48 hrs by MTT assay; assay type: functional, cell-based; procedure, shortened: as §1
[4] = tested on: Mus musculus; test: In vivo calcemic activity in ICR mouse assessed as serum calcium level at 5 ug/kg, sc administered for 7 days (reference value: 8.76 mg/dL); assay type: ADME, organism-based; details: 0.005 mg/kg, 168 h
[5] = tested on: HaCaT; test: Cytotoxicity against human HaCaT cells after 48 hrs by MTT assay; assay type: functional, cell-based; procedure, shortened: as §1
[6] = tested on: Mus musculus; test: In vivo calcemic activity in ICR mouse assessed as serum calcium level at 30 mg/kg, sc administered for 7 days (reference value: 8.76 mg/dL); assay type: ADME, organism-based; design: dose 30 mg/kg, route subcutaneous; details: 168 h
[7] = tested on: Mus musculus; test: In vivo calcemic activity in ICR mouse assessed as serum calcium level at 10 mg/kg, sc administered for 7 days (reference value: 8.76 mg/dL); assay type: ADME, organism-based; design: dose 10 mg/kg, route subcutaneous; details: 168 h
[8] = tested on: Mus musculus; test: In vivo calcemic activity in ICR mouse assessed as serum calcium level at 0.5 mg/kg, sc administered for 7 days (reference value: 8.76 mg/dL); assay type: ADME, organism-based; design: dose 0.5 mg/kg, route subcutaneous; details: 168 h
[9] = tested on: MCF7; test: Cytotoxicity against human MCF7 cells at >50 uM after 48 hrs by MTT assay; assay type: functional, cell-based; procedure, shortened: as §1

Compound: CCC(CC)(c1ccc(OCC(O)C(C)(C)C)c(C)c1)c1ccc(C(=O)N[C@@H](CC(=O)O)C(=O)O)n1C (stereo partly specified)
- Activity [1]: inactive

Compound: CCn1c(C(=O)N[C@@H](C)C(=O)O)ccc1C(CC)(CC)c1ccc(OCC(O)C(C)(C)C)c(C)c1 (stereo partly specified)
- IC50 [2]: 180 nM
- growth inhibition (GI) [3]: inactive

Compound: CCC(CC)(c1ccc(OCC(O)C(C)(C)C)c(C)c1)c1ccc(C(=O)NCCO)n1C (stereo unspecified)
- Activity [1]: inactive

Compound: CCn1c(C(=O)N[C@@H](CC(=O)OC)C(=O)OC)ccc1C(CC)(CC)c1ccc(OCC(=O)C(C)(C)C)c(C)c1
- Activity [1]: inactive

Compound: C=C1/C(=C\C=C2/CCC[C@]3(C)[C@@H]([C@H](C)CC[C@@H](O)C(C)C)CC[C@@H]23)C[C@@H](O)C[C@@H]1O [TACALCITOL]
- Activity [4]: 12.14 mg/dL
- IC50 [2]: 57 nM
- IC50 [5]: 2070 nM

Compound: CCn1c(C(=O)NCC(=O)O)ccc1C(CC)(CC)c1ccc(OCC(O)C(C)(C)C)c(C)c1 (stereo unspecified)
- Activity [1]: inactive

Compound: CCC(CC)(c1ccc(OCC(O)C(C)(C)C)c(C)c1)c1ccc(C(=O)N[C@H](CO)CCO)n1C (stereo partly specified)
- Activity [6]: 8.94 mg/dL
- Activity [7]: 9.29 mg/dL
- Activity [8]: 8.91 mg/dL
- IC50 [2]: 7.83 nM
- IC50 [5]: 190 nM

Compound: CCC(CC)(c1ccc(OCC(O)C(C)(C)C)c(C)c1)c1ccc(C(=O)NCCCO)n1C (stereo unspecified)
- IC50 [2]: 16400 nM
- growth inhibition (GI) [3]: inactive

Compound: CCn1c(C(=O)N[C@@H](CC(=O)O)C(=O)O)ccc1C(CC)(CC)c1ccc(OCC(=O)C(C)(C)C)c(C)c1
- Activity [1]: inactive

Compound: CCC(CC)(c1ccc(OCC(=O)C(C)(C)C)c(C)c1)c1ccc(C(=O)NCC(=O)O)n1C
- Activity [1]: inactive

Compound: CCC(CC)(c1ccc(OCC(=O)C(C)(C)C)c(C)c1)c1ccc(C(=O)NCC(=O)OC)n1C
- growth inhibition (GI) [9]: inactive
- growth inhibition (GI) [3]: inactive

Compound: CCC(CC)(c1ccc(OCC(O)C(C)(C)C)c(C)c1)c1ccc(C(=O)NCC(=O)O)n1C (stereo unspecified)
- growth inhibition (GI) [9]: inactive
- IC50 [5]: 9810 nM

Compound: CCC(CC)(c1ccc(OCC(=O)C(C)(C)C)c(C)c1)c1ccc(C(=O)N[C@@H](C)C(=O)O)n1C
- growth inhibition (GI) [9]: inactive
- growth inhibition (GI) [3]: inactive

Compound: CCC(CC)(c1ccc(OCC(=O)C(C)(C)C)c(C)c1)c1ccc(C(=O)N[C@@H](CC(=O)O)C(=O)O)n1C
- IC50 [2]: 160 nM
- growth inhibition (GI) [3]: inactive

Compound: CCn1c(C(=O)NCCC(=O)O)ccc1C(CC)(CC)c1ccc(OCC(O)C(C)(C)C)c(C)c1 (stereo unspecified)
- growth inhibition (GI) [9]: inactive
- growth inhibition (GI) [3]: inactive

Compound: CCC(CC)(c1ccc(OCC(O)C(C)(C)C)c(C)c1)c1ccc(C(=O)N[C@@H](C)CO)n1C (stereo partly specified)
- growth inhibition (GI) [9]: inactive
- IC50 [5]: 15700 nM

Compound: CCn1c(C(=O)NCCCO)ccc1C(CC)(CC)c1ccc(OCC(O)C(C)(C)C)c(C)c1 (stereo unspecified)
- Activity [1]: inactive

Compound: CCC(CC)(c1ccc(OCC(=O)C(C)(C)C)c(C)c1)c1ccc(C(=O)N[C@@H](CC(=O)OC)C(=O)OC)n1C
- Activity [1]: inactive

Compound: CCn1c(C(=O)N[C@@H](C)CO)ccc1C(CC)(CC)c1ccc(OCC(O)C(C)(C)C)c(C)c1 (stereo partly specified)
- Activity [6]: 9.08 mg/dL
- Activity [7]: 8.3 mg/dL
- Activity [8]: 8.09 mg/dL
- IC50 [2]: 307 nM
- IC50 [5]: 2060 nM

Compound: CCC(CC)(c1ccc(OCC(=O)C(C)(C)C)c(C)c1)c1ccc(C(=O)NCCC(=O)O)n1C
- Activity [1]: inactive

Compound: CCn1c(C(=O)NCCC(=O)OC)ccc1C(CC)(CC)c1ccc(OCC(=O)C(C)(C)C)c(C)c1
- Activity [1]: inactive

Compound: CCn1c(C(=O)N[C@@H](CC(=O)O)C(=O)O)ccc1C(CC)(CC)c1ccc(OCC(O)C(C)(C)C)c(C)c1 (stereo partly specified)
- Activity [1]: inactive

Compound: CCC(CC)(c1ccc(OCC(O)C(C)(C)C)c(C)c1)c1ccc(C(=O)NCCC(=O)O)n1C (stereo unspecified)
- growth inhibition (GI) [9]: inactive
- growth inhibition (GI) [3]: inactive

Compound: CCC(CC)(c1ccc(OCC(O)C(C)(C)C)c(C)c1)c1ccc(C(=O)N[C@@H](C)C(=O)O)n1C (stereo partly specified)
- Activity [1]: inactive

Compound: CCn1c(C(=O)NCCC(=O)O)ccc1C(CC)(CC)c1ccc(OCC(=O)C(C)(C)C)c(C)c1
- Activity [1]: inactive

Compound: CCC(CC)(c1ccc(OCC(=O)C(C)(C)C)c(C)c1)c1ccc(C(=O)N[C@@H](C)C(=O)OC)n1C
- Activity [1]: inactive

Compound: CCn1c(C(=O)NCC(=O)OC)ccc1C(CC)(CC)c1ccc(OCC(=O)C(C)(C)C)c(C)c1
- growth inhibition (GI) [9]: inactive
- growth inhibition (GI) [3]: inactive

Compound: CCn1c(C(=O)N[C@@H](C)C(=O)OC)ccc1C(CC)(CC)c1ccc(OCC(=O)C(C)(C)C)c(C)c1
- Activity [1]: inactive

Compound: CCn1c(C(=O)NCC(=O)O)ccc1C(CC)(CC)c1ccc(OCC(=O)C(C)(C)C)c(C)c1
- Activity [1]: inactive

Compound: CCn1c(C(=O)NCCO)ccc1C(CC)(CC)c1ccc(OCC(O)C(C)(C)C)c(C)c1 (stereo unspecified)
- IC50 [2]: 1810 nM
- IC50 [5]: 2080 nM

Compound: CCn1c(C(=O)N[C@H](CO)CCO)ccc1C(CC)(CC)c1ccc(OCC(O)C(C)(C)C)c(C)c1 (stereo partly specified)
- IC50 [2]: 300 nM
- IC50 [5]: 1250 nM

Compound: CCC(CC)(c1ccc(OCC(=O)C(C)(C)C)c(C)c1)c1ccc(C(=O)NCCC(=O)OC)n1C
- growth inhibition (GI) [9]: inactive
- IC50 [5]: 28900 nM

Compound: CCn1c(C(=O)N[C@@H](C)C(=O)O)ccc1C(CC)(CC)c1ccc(OCC(=O)C(C)(C)C)c(C)c1
- Activity [1]: inactive
